Laboratory results: ChEMBL document CHEMBL1255303, “In vitro and in vivo antifungal activities of T-2307, a novel arylamidine” (2008)
≈ marks a conversion by molar mass, not a printed value. Calls of active or inactive are those of the source. The rule behind the calls is not given here.

Assays:
Candida albicans [1] = assay: Antifungal activity against Candida albicans ATCC MYA-574 after 47 hrs by broth microdilution method; assay type: functional; settings: ATCC MYA-574, 47 h
Outline: (§1)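 Fluconazole-resistant or susceptible-dose-dependent C. albicans ATCC strains were tested by broth microdilution in RPMI 1640-MOPS. Inoculum was 1.1 × 10^3–1.5 × 10^3 CFU/ml, with incubation at 35°C for about 47 h. Yeast MIC was read as about 50% turbidity decrease relative to growth control, except amphotericin B, read at complete inhibition.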

Malassezia furfur = assay: Antifungal activity against Malassezia furfur NBRC 0656 after 48 hrs by broth microdilution method; assay type: functional; settings: NBRC 0656, 48 h
Outline: (§2)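 CLSI M27-A2 (yeasts) / M38-A (moulds) broth microdilution in RPMI 1640 buffered to pH 7.0 with 0.165 M MOPS. Malassezia furfur got the same medium supplemented with glucose, bile salts, glycerol, glycerol monostearate and Tween 20. Final inoculum 0.65 × 10^3–2.5 × 10^3 CFU/ml for yeasts and 0.87 × 10^4–3.8 × 10^4 CFU/ml for filamentous fungi. Incubation at 35°C except M. racemosus and F. solani, which were held at 30°C.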

Candida albicans [2] = assay: Antifungal activity against Candida albicans ATCC MYA-573 after 47 hrs by broth microdilution method; assay type: functional; settings: ATCC MYA-573, 47 h
Outline: (§3)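 Fluconazole-resistant or susceptible-dose-dependent ATCC C. albicans strains were tested by CLSI M27-A2 broth microdilution in RPMI 1640–0.165 M MOPS, pH 7.0, with a final inoculum of 1.1–1.5 × 10^3 CFU/ml at 35°C for about 47 h. MIC was the lowest concentration with a prominent (~50%) turbidity decrease relative to growth control; amphotericin B was read at complete inhibition.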

Candida albicans [3] = assay: Antifungal activity against Candida albicans TIMM 1623 after 48 hrs by broth microdilution method; assay type: functional; settings: TIMM 1623, 48 h; outline: as §2
Candida albicans [4] = assay: Antifungal activity against Candida albicans ATCC 10261 after 48 hrs by broth microdilution method; assay type: functional; settings: ATCC 10261, 48 h; outline: as §2
Aspergillus niger = assay: Antifungal activity against Aspergillus niger NBRC 33023 after 48 hrs by broth microdilution method; assay type: functional; settings: NBRC 33023, 48 h; outline: as §2
[5] = test system: Meyerozyma guilliermondii; assay: Antifungal activity against Candida guilliermondii IFO 10279 after 48 hrs by broth microdilution method; assay type: functional; settings: IFO 10279, 48 h; outline: as §2
Candida albicans [6] = assay: Antifungal activity against Candida albicans ATCC 64550 after 47 hrs by broth microdilution method; assay type: functional; settings: ATCC 64550, 47 h; outline: as §1
Rhizopus arrhizus = assay: Antifungal activity against Rhizopus oryzae NBRC 31005 after 24 hrs by broth microdilution method; assay type: functional; settings: NBRC 31005, 24 h; outline: as §2
Pichia kudriavzevii = assay: Antifungal activity against Candida krusei clinical isolates after 48 hrs by broth microdilution method; assay type: functional
Outline: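 Japanese hospital Candida isolates were tested by CLSI M27-A2 broth microdilution in RPMI 1640–MOPS, pH 7.0, with inocula of 0.57–2.5 × 10^3 CFU/ml at 35°C for about 48 h. Inocula came from 24-h potato dextrose agar cultures. MIC was the lowest concentration with about 50% turbidity reduction versus growth control (complete inhibition for amphotericin B). Range, MIC50 and MIC90 were reported.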

Aspergillus fumigatus [7] = assay: Antifungal activity against Aspergillus fumigatus clinical isolates after 48 hrs by broth microdilution method; assay type: functional
Outline: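 Clinical isolates from Japanese hospitals or culture collections were tested by broth microdilution in RPMI 1640-MOPS. Inoculum was 0.57 × 10^3–2.5 × 10^3 CFU/ml for yeasts and 0.4 × 10^4–3.3 × 10^4 CFU/ml for filamentous fungi. Incubation was at 35°C for about 48 h, or 72 h where footnoted. Results were summarised as MIC range, MIC50 and MIC90.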

Aspergillus fumigatus [8] = assay: Antifungal activity against Aspergillus fumigatus TIMM 0063 after 48 hrs by broth microdilution method; assay type: functional; settings: TIMM 0063, 48 h; outline: as §2
Cryptococcus neoformans [9] = assay: Antifungal activity against Cryptococcus neoformans ATCC 90113 after 72 hrs by broth microdilution method; assay type: functional; settings: ATCC 90113, 72 h; outline: as §2
Aspergillus nidulans = assay: Antifungal activity against Aspergillus nidulans NBRC 33017 after 48 hrs by broth microdilution method; assay type: functional; settings: NBRC 33017, 48 h; outline: as §2
Candida albicans [10] = assay: Antifungal activity against Candida albicans ATCC MYA-575 after 47 hrs by broth microdilution method; assay type: functional; settings: ATCC MYA-575, 47 h; outline: as §3
Candida albicans [11] = assay: Antifungal activity against Candida albicans ATCC 96901 after 47 hrs by broth microdilution method; assay type: functional; settings: ATCC 96901, 47 h; outline: as §3
Candida dubliniensis = assay: Antifungal activity against Candida dubliniensis ATCC MYA-577 after 48 hrs by broth microdilution method; assay type: functional; settings: ATCC MYA-577, 48 h; outline: as §2
Nakaseomyces glabratus = assay: Antifungal activity against Candida glabrata ATCC 90030 after 48 hrs by broth microdilution method; assay type: functional; settings: ATCC 90030, 48 h; outline: as §2
Aspergillus fumigatus [12] = assay: Antifungal activity against Aspergillus fumigatus IFM 49895 after 48 hrs by broth microdilution method; assay type: functional; settings: IFM 49895, 48 h; outline: as §2
Cryptococcus neoformans [13] = assay: Antifungal activity against Cryptococcus neoformans ATCC 90112 infected ICR mouse after 9 days; assay type: functional; settings: ATCC 90112, 216 h
Outline: (§4)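 Male ICR mice, 4 weeks old and SPF, were made neutropenic with intraperitoneal cyclophosphamide. The schedule was 200 mg/kg on day −3 (day −4 for Cryptococcus) plus 100 mg/kg on day +1. Infection was by tail-vein injection of 0.2 ml suspension: C. albicans 3.0 × 10^4, C. neoformans 9.1 × 10^4, A. fumigatus conidia 8.4 × 10^4 CFU/mouse. Drugs were given subcutaneously once daily for 7 days from 2 h post-infection; controls received saline. Groups had 8–10 mice.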

Trichosporon asahii = assay: Antifungal activity against Trichosporon asahii JCM 2466 after 48 hrs by broth microdilution method; assay type: functional; settings: JCM 2466, 48 h; outline: as §2
Aspergillus fumigatus [14] = assay: Antifungal activity against Aspergillus fumigatus IFM 46895 infected ICR mouse assessed as delay in mortality of mouse at 1 mg/kg after 6 days; assay type: functional, organism-based; set-up: dose 1 mg/kg; outline: as §4
Candida albicans [15] = assay: Antifungal activity against Candida albicans ATCC MYA-2732 after 47 hrs by broth microdilution method; assay type: functional; settings: ATCC MYA-2732, 47 h; outline: as §1
Candida albicans [16] = assay: Antifungal activity against Candida albicans TIMM 1623 infected ICR mouse after 6 days; assay type: functional; settings: TIMM 1623, 144 h; outline: as §4
Aspergillus fumigatus [17] = assay: Antifungal activity against Aspergillus fumigatus IFM 46895 infected ICR mouse after 6 days; assay type: functional; settings: IFM 46895, 144 h; outline: as §4

N=C(N)c1ccc(OCCCC2CCN(CCCOc3ccc(C(=N)N)cc3)CC2)cc1
MIC (Candida albicans [1]): 0.001 µg/mL (≈ 0.00229 µM)
MFC (Malassezia furfur): 2 µg/mL (≈ 4.57 µM)
MIC (Malassezia furfur): 0.0313 µg/mL (≈ 0.0715 µM)
MIC (Candida albicans [2]): 0.001 µg/mL (≈ 0.00229 µM)
MFC (Candida albicans [3]): > 64 µg/mL
MIC (Candida albicans [3]): 0.001 µg/mL (≈ 0.00229 µM)
MFC (Candida albicans [4]): > 64 µg/mL
MIC (Candida albicans [4]): 0.001 µg/mL (≈ 0.00229 µM)
MFC (Aspergillus niger): 0.0625 µg/mL (≈ 0.143 µM)
MIC (Aspergillus niger): 0.0625 µg/mL (≈ 0.143 µM)
MFC [5]: 0.0078 µg/mL (≈ 0.0178 µM)
MIC [5]: 0.002 µg/mL (≈ 0.00457 µM)
MIC (Candida albicans [6]): 0.0005 µg/mL (≈ 0.00114 µM)
MFC (Rhizopus arrhizus): > 64 µg/mL
MIC (Rhizopus arrhizus): > 64 µg/mL
MIC50 (Pichia kudriavzevii): 0.001 µg/mL (≈ 0.00229 µM)
MIC90 (Pichia kudriavzevii): 0.002 µg/mL (≈ 0.00457 µM)
MIC50 (Aspergillus fumigatus [7]): 1 µg/mL (≈ 2.29 µM)
MIC90 (Aspergillus fumigatus [7]): 2 µg/mL (≈ 4.57 µM)
MFC (Aspergillus fumigatus [8]): > 64 µg/mL
MIC (Aspergillus fumigatus [8]): 1 µg/mL (≈ 2.29 µM)
MFC (Cryptococcus neoformans [9]): 0.0625 µg/mL (≈ 0.143 µM)
MIC (Cryptococcus neoformans [9]): 0.0078 µg/mL (≈ 0.0178 µM)
MFC (Aspergillus nidulans): 0.0313 µg/mL (≈ 0.0715 µM)
MIC (Aspergillus nidulans): 0.0156 µg/mL (≈ 0.0356 µM)
MIC (Candida albicans [10]): 0.001 µg/mL (≈ 0.00229 µM)
MIC (Candida albicans [11]): 0.001 µg/mL (≈ 0.00229 µM)
MFC (Candida dubliniensis): > 64 µg/mL
MIC (Candida dubliniensis): 0.001 µg/mL (≈ 0.00229 µM)
MFC (Nakaseomyces glabratus): > 64 µg/mL
MIC (Nakaseomyces glabratus): 0.0039 µg/mL (≈ 0.00891 µM)
MFC (Aspergillus fumigatus [12]): > 64 µg/mL
MIC (Aspergillus fumigatus [12]): 0.5 µg/mL (≈ 1.14 µM)
ED50 (Cryptococcus neoformans [13]): 0.117 mg/kg
MFC (Trichosporon asahii): > 64 µg/mL
MIC (Trichosporon asahii): 64 µg/mL (≈ 146 µM)
Activity (Aspergillus fumigatus [14]): Active
MIC (Candida albicans [15]): 0.001 µg/mL (≈ 0.00229 µM)
ED50 (Candida albicans [16]): 0.00755 mg/kg
ED50 (Aspergillus fumigatus [17]): 0.391 mg/kg

C[C@@H]1[C@H](O)[C@@H](C)/C=C/C=C/C=C/C=C/C=C/C=C/C=C/[C@H](O[C@@H]2O[C@H](C)[C@@H](O)[C@H](N)[C@@H]2O)C[C@@H]2O[C@](O)(C[C@@H](O)C[C@@H](O)[C@H](O)CC[C@@H](O)C[C@@H](O)CC(=O)O[C@H]1C)C[C@H](O)[C@H]2C(=O)O [AMPHOTERICIN B]
MIC (Candida albicans [1]): 1 µg/mL (≈ 1.08 µM)
MFC (Malassezia furfur): 64 µg/mL (≈ 69.3 µM)
MIC (Malassezia furfur): 0.5 µg/mL (≈ 0.541 µM)
MIC (Candida albicans [2]): 2 µg/mL (≈ 2.16 µM)
MFC (Candida albicans [3]): > 1 µg/mL
MIC (Candida albicans [3]): 1 µg/mL (≈ 1.08 µM)
MFC (Candida albicans [4]): 2 µg/mL (≈ 2.16 µM)
MIC (Candida albicans [4]): 1 µg/mL (≈ 1.08 µM)
MFC (Aspergillus niger): 2 µg/mL (≈ 2.16 µM)
MIC (Aspergillus niger): 2 µg/mL (≈ 2.16 µM)
MFC [5]: 1 µg/mL (≈ 1.08 µM)
MIC [5]: 0.5 µg/mL (≈ 0.541 µM)
MIC (Candida albicans [6]): 1 µg/mL (≈ 1.08 µM)
MFC (Rhizopus arrhizus): 1 µg/mL (≈ 1.08 µM)
MIC (Rhizopus arrhizus): 1 µg/mL (≈ 1.08 µM)
MIC (Pichia kudriavzevii): 2 µg/mL (≈ 2.16 µM)
MIC50 (Pichia kudriavzevii): 2 µg/mL (≈ 2.16 µM)
MIC90 (Pichia kudriavzevii): 2 µg/mL (≈ 2.16 µM)
MIC50 (Aspergillus fumigatus [7]): 2 µg/mL (≈ 2.16 µM)
MIC90 (Aspergillus fumigatus [7]): 2 µg/mL (≈ 2.16 µM)
MFC (Aspergillus fumigatus [8]): 2 µg/mL (≈ 2.16 µM)
MIC (Aspergillus fumigatus [8]): 2 µg/mL (≈ 2.16 µM)
MFC (Cryptococcus neoformans [9]): 2 µg/mL (≈ 2.16 µM)
MIC (Cryptococcus neoformans [9]): 2 µg/mL (≈ 2.16 µM)
MFC (Aspergillus nidulans): 2 µg/mL (≈ 2.16 µM)
MIC (Aspergillus nidulans): 2 µg/mL (≈ 2.16 µM)
MIC (Candida albicans [10]): 2 µg/mL (≈ 2.16 µM)
MIC (Candida albicans [11]): 1 µg/mL (≈ 1.08 µM)
MFC (Candida dubliniensis): 2 µg/mL (≈ 2.16 µM)
MIC (Candida dubliniensis): 1 µg/mL (≈ 1.08 µM)
MFC (Nakaseomyces glabratus): 1 µg/mL (≈ 1.08 µM)
MIC (Nakaseomyces glabratus): 1 µg/mL (≈ 1.08 µM)
MFC (Aspergillus fumigatus [12]): 2 µg/mL (≈ 2.16 µM)
MIC (Aspergillus fumigatus [12]): 2 µg/mL (≈ 2.16 µM)
ED50 (Cryptococcus neoformans [13]): 0.199 mg/kg
MFC (Trichosporon asahii): 4 µg/mL (≈ 4.33 µM)
MIC (Trichosporon asahii): 2 µg/mL (≈ 2.16 µM)
Activity (Aspergillus fumigatus [14]): Active
MIC (Candida albicans [15]): 2 µg/mL (≈ 2.16 µM)
ED50 (Candida albicans [16]): 0.0466 mg/kg
ED50 (Aspergillus fumigatus [17]): 0.289 mg/kg
